PubChem BioAssay AID588478 (ICCB-Longwood Screening Facility, Harvard Medical School, 2011)
Among all 330,000 compounds or so, about 1,100 (0.33%) were called active. The entries come from a sample that favours actives as a whole. Unmarked numbers belong to inactive results.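 The calls were made as follows: active = mean inhibition over replicate wells above about 20% (limit read from the data); inactive = the rest.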

These molecules were tested against Ubiquitin carboxyl-terminal hydrolase isozyme L5 (Homo sapiens) (UniProt Q9Y5K5) (assay: proteasome-bound UCH37 DUB activity blockers – biochemical, Ub-AMC cleavage, fluorescence, primary screen (AID 588478;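 also: 0% = compound-free wells with enzyme and 100% = wells lacking proteasome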)). Conditions: purified proteasome/UCH37, Ub-AMC cleavage fluorescence; stronger effect = higher value; concentration not given here.
Chain of Ubiquitin carboxyl-terminal hydrolase isozyme L5 (Homo sapiens) (Q9Y5K5 whole entry, looked up): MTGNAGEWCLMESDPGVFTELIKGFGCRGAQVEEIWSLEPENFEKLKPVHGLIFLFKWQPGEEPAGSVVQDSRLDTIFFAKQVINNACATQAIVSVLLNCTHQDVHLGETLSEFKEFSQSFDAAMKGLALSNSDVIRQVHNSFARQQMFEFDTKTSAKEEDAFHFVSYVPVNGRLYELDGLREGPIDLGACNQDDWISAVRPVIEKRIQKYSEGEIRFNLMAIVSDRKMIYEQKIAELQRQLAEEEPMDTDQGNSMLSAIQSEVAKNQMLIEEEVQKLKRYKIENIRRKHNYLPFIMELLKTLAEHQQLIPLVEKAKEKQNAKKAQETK
Summary of the method: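 Test system – human UCH37 enzyme supplied as purified proteasome complex · Incubation – 30 min preincubation with enzyme, 25 min cleavage at room temperature · Detection – AMC fluorescence from Ub-AMC cleavage, excitation 355 nm, emission 460 nm · Benchmarks – no-proteasome wells (full inhibition) and compound-free wells (no inhibition)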

Row | Compound | inhibition
1 | CCCCCCCNC(=O)C1(CC2CC(c3cccc(Br)c3)=NO2)CCN(C(=O)c2cc(OCC)c(OCC)c(OCC)c2)CC1 (centres undefined) | 3.99%
2 | C=CCn1c(=C(C#N)c2nnc3n2CCCCC3)sc(=Cc2ccc(Cl)cc2)c1=O | 8.49%
3 | C[C@H](NC(=O)c1ccccc1Cl)C(=O)OCC(=O)N1CCN(c2ccccc2)CC1 | 0.507%
4 | CC1CCCN(C(=O)c2ccc3c(c2)C(=O)N(CCC2=CCCCC2)C3=O)C1 (centres undefined) | 39.5% (active)
5 | COc1cc(OC)cc(C(=O)NN=Cc2ccoc2)c1 | 1.2%
6 | CC(=O)OC[C@H]1O[C@@H](ON=C[C@@H](C)[C@H](OCc2ccccc2)C(C)C)[C@H](OC(C)=O)[C@@H](OC(C)=O)[C@@H]1OC(C)=O | 1.03%
7 | CCCn1nc(Oc2nc(NC(C)C)nc(N(C)C)n2)ccc1=O | 6.24%
8 | CCOC(=O)c1cccc(NC(=O)CCOc2ccccc2)c1 | 0.512%
9 | CC(C)(C)OC(=O)NCCC(=O)NN=Cc1ccc2nccnc2c1 | 3.74%
10 | Cc1cc(C(=O)NN=C2CC(=O)CC(C)(C)C2)c2ccccc2n1 | 6.67%
11 | CC(Oc1ccc(Cl)cc1)C(=O)NN=Cc1ccsc1 (centres undefined) | 0.279%
12 | S=c1[nH]nc(-c2ccccc2)n1N=Cc1ccc(-c2ccccc2Cl)o1 | 5.56%
13 | COc1cc(C(C(=O)NC2CCCC2)N(C(=O)c2ccco2)c2ccccc2C(C)=O)cc(OC)c1OC (centres undefined) | 4.15%
14 | COc1ccc(C(C)=NNC(=O)c2ccc(N(C)C)cc2)cc1 | 3.67%
15 | Cc1nc(NC(=O)C2CCCCC2)sc1C | 1.92%
16 | CCN(CC)C(=O)c1nc[nH]c1C(=O)N(C)Cc1ccccc1 | 26.1% (active)
17 | COc1ccc(C=NNC(=O)CSc2ccccn2)cc1OC | 5.41%
18 | COCc1c(C)cc(C)c(C=NO)c1C | 3.47%
19 | COC(=O)c1ccc(C=NOCC(=O)NC2CCCCCCC2)cc1 | 0.759%
20 | Oc1ccc(C=NNC(=S)Nc2cccnc2)c(O)c1O | 22.7% (active)
21 | O=C(NN=C(c1ccccc1)c1cccnc1)c1ccc(O)cc1 | 4.07%
22 | COc1cc(NS(=O)(=O)c2ccc(NC(=O)c3ccc([N+](=O)[O-])cc3)cc2)ncn1 | 4.65%

Row | Compound | inhibition
23 | Clc1ccc(-c2csc(NN=Cc3cccnc3)n2)cc1 | 7.34%
24 | C=CCN1C=C2C(=O)C(C)(OC(=O)CCc3ccccc3)C(=O)C=C2C=C1c1ccc(C#N)cc1 (centres undefined) | -31%
25 | COc1ccccc1N1CCN(N=C/C=C\c2ccccc2[N+](=O)[O-])CC1 | 7.46%
26 | CCC(=O)/C=C1\Sc2ccccc2N1CC | 23.7% (active)
27 | COc1ccc(C2/C(=C(/O)c3ccccc3)C(=O)C(=O)N2c2ncccn2)cc1OC (centres undefined) | 7.11%
28 | CCOC(=O)c1ccccc1OC(=O)Oc1ccccc1C(=O)OCC | 2.7%
29 | Cc1ccc(NC(=O)N2CCC(c3nc4c(nnn4Cc4c(F)cccc4Cl)c(=O)[nH]3)CC2)cc1 | 1.34%
30 | Cn1cc([N+](=O)[O-])c(C(=O)NN=Cc2ccc([N+](=O)[O-])cc2)n1 | 11.9%
31 | Cc1cc(C)n(C(=O)C(C#N)=NNc2cc(Cl)cc(Cl)c2)n1 | 7.62%
32 | CC(Oc1cccc(Cl)c1)c1ccnc2nc(N=CN(C)C)nn12 (centres undefined) | -41%
33 | CCOC(=O)c1cccc(NC(=O)c2ccc(F)cc2F)c1 | 24.8% (active)
34 | Cc1cc(N2C(=O)C(=O)/C(=C(/O)c3ccccc3)C2c2cccc(Br)c2)no1 (centres undefined) | 21.7% (active)
35 | COCCN1C=C2C(=O)C(C)(OC(=O)C3CCCC3)C(=O)C=C2C=C1c1ccsc1 (centres undefined) | 46.2% (active)
36 | COc1ccc(S(=O)(=O)NCCCc2ccccc2)cc1 | 4.02%
37 | COc1ccc(C(=O)NCC(=O)NN=Cc2cn[nH]c2-c2ccccc2)cc1 | 1.68%
38 | COC(=O)c1ccccc1-c1ccc(C=NNC(N)=O)o1 | -17.5%
39 | Oc1ccc(C=NNC2=NCCCCC2)c(O)c1 | -24.8%
40 | O=C1NNC(c2ccccc2)=N/C1=C\c1ccc(Cl)cc1 | 21.1% (active)
41 | CCOc1cc(C=NNC(=O)C(N)=O)cc(Br)c1O | 13.3%
42 | C(=NNc1nc(-c2ccccc2)cs1)c1cccs1 | -0.256%
43 | CCN1C[C@@H]2[C@@H]3C(=O)N(C)C(=O)[C@@H]3[C@](C)(C1=O)N2C(=O)c1ccccc1 | 1.29%
44 | CN(C)c1ccc(C=NNC(=O)c2nonc2N)cc1[N+](=O)[O-] | 20.3% (active)
